ChEMBL document CHEMBL3769376, “Discovery of I-BRD9, a Selective Cell Active Chemical Probe for Bromodomain Containing Protein 9 Inhibition” (J Med Chem, 2016)
Values after ≈ are worked out from the molar mass of the structure shown. Active and inactive are the calls of the source. The rule behind the calls is not given here.

Assays:
[1] = biological target: Acetylcholine receptor subunit alpha (Homo sapiens) (UniProt P02708); assay: Inhibition of human alpha1 nACHR assessed as change in intracellular calcium level at <5 uM by fluorescence assay; format: cell-based
[2] = biological target: Voltage-dependent L-type calcium channel subunit alpha-1C (Homo sapiens, UniProt Q13936); assay: Inhibition of human Cav1.2 channel at <5 uM by electrophysiology
[3] = Lipophilicity, logD of the compound at pH 7.4; format: physicochemical; conditions: buffer
[4] = Aqueous solubility of the compound in PBS at pH 7.4 by chemiluminescent nitrogen detection method; format: physicochemical
Summary of the method: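 A 10 mM DMSO stock was precipitated into pH7.4 phosphate buffered saline at 5% DMSO. Dissolved compound was quantified by chemiluminescent nitrogen detection.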

Homo sapiens = species: Homo sapiens; assay: Agonist activity at human GABA-A receptor at <5 uM by electrophysiology
[5] = biological target: Alpha-1B adrenergic receptor (Homo sapiens) (UniProt P35368); assay: Antagonist activity at human Alpha 1b adrenergic receptor assessed as change in intracellular calcium level at <5 uM by fluorescence assay; format: functional, cell-based
[6] = biological target: Alpha-2C adrenergic receptor (Homo sapiens) (UniProt P18825); assay: Inhibition of human alpha 2c adrenergic receptor at <5 uM by TR-FRET assay
[7] = biological target: Beta-2 adrenergic receptor (Homo sapiens) (UniProt P07550); assay: Agonist activity at human beta-2 adrenergic receptor at <5 uM by TR-FRET assay
[8] = biological target: Beta-2 adrenergic receptor (Homo sapiens) (UniProt P07550); assay: Antagonist activity at human beta-2 adrenergic receptor at <5 uM by TR-FRET assay
[9] = biological target: D(1A) dopamine receptor (Homo sapiens) (UniProt P21728); assay: Antagonist activity at human D1 dopamine receptor at <5 uM by TR-FRET assay
[10] = biological target: D(2) dopamine receptor (Homo sapiens) (UniProt P14416); assay: Antagonist activity at human D2 dopamine receptor at <5 uM by scintillation proximity assay
[11] = biological target: Histamine H1 receptor (Homo sapiens) (UniProt P35367); assay: Antagonist activity at human histamine H1 receptor assessed as change in intracellular calcium level at <5 uM by fluorescence assay; format: functional, cell-based
[12] = biological target: Muscarinic acetylcholine receptor M2 (Homo sapiens) (UniProt P08172); assay: Agonist activity at human muscarinic 2 receptor assessed as change in intracellular calcium level at <5 uM by fluorescence assay; format: functional, cell-based
[13] = biological target: Vasopressin V1a receptor (Homo sapiens) (UniProt P37288); assay: Antagonist activity at human vasopressin V1a receptor assessed as change in intracellular calcium level at <5 uM by fluorescence assay; format: functional, cell-based
[14] = biological target: 5-hydroxytryptamine receptor 1B (Homo sapiens) (UniProt P28222); assay: Agonist activity at human 5HT1B receptor at <5 uM by scintillation proximity assay
[15] = biological target: 5-hydroxytryptamine receptor 1B (Homo sapiens) (UniProt P28222); assay: Antagonist activity at human 5HT1B receptor at <5 uM by scintillation proximity assay
[16] = biological target: 5-hydroxytryptamine receptor 2A (Homo sapiens) (UniProt P28223); assay: Antagonist activity at human 5HT2A receptor assessed as change in intracellular calcium level at <5 uM by fluorescence assay; format: functional, cell-based
[17] = biological target: 5-hydroxytryptamine receptor 2C (Homo sapiens) (UniProt P28335); assay: Agonist activity at human 5HT2C receptor assessed as change in intracellular calcium level at <5 uM by fluorescence assay; format: functional, cell-based
[18] = biological target: 5-hydroxytryptamine receptor 2C (Homo sapiens) (UniProt P28335); assay: Antagonist activity at human 5HT2C receptor assessed as change in intracellular calcium level at <5 uM by fluorescence assay; format: functional, cell-based
[19] = biological target: 5-hydroxytryptamine receptor 3A (Homo sapiens) (UniProt P46098); assay: Agonist activity at human 5HT3 receptor assessed as change in intracellular calcium level at <5 uM by fluorescence assay; format: cell-based
[20] = biological target: Substance-P receptor (Homo sapiens) (UniProt P25103); assay: Antagonist activity at human NK1 receptor assessed as change in intracellular calcium level at <5 uM by fluorescence assay; format: functional, cell-based
[21] = biological target: Sodium-dependent serotonin transporter (Homo sapiens) (UniProt P31645); assay: Antagonist activity at human SERT transporter at <5 uM by scintillation proximity assay
[22] = biological target: Amine oxidase [flavin-containing] A (Homo sapiens, UniProt P21397); assay: Inhibition of human MAO-A at <5 uM by FLINT assay
[23] = biological target: Amine oxidase [flavin-containing] B (Homo sapiens, UniProt P27338); assay: Inhibition of human MAO-B at <5 uM by FLINT assay
[24] = biological target: cGMP-inhibited 3',5'-cyclic phosphodiesterase 3A (Homo sapiens) (UniProt Q14432); assay: Inhibition of human PDE3A at <5 uM by luminescence assay
[25] = biological target: 3',5'-cyclic-AMP phosphodiesterase 4B (Homo sapiens) (UniProt Q07343); assay: Inhibition of human PDE4B at <5 uM by luminescence assay
[26] = biological target: Prostaglandin G/H synthase 2 (Homo sapiens) (UniProt P35354); assay: Inhibition of human COX2 at <5 uM by FLINT assay
[27] = biological target: Acetylcholinesterase (Homo sapiens) (UniProt P22303); assay: Inhibition of human acetylcholinesterase at <5 uM by mass spectrometry
Cytochrome P450 3A4 = Cytochrome P450 3A4 (Homo sapiens, UniProt P08684); assay: Inhibition of CYP3A4 (unknown origin) preincubated with substrate at <5 uM by mass spectrometry; format: ADME
[28] = biological target: Phosphatidylinositol 4,5-bisphosphate 3-kinase catalytic subunit gamma isoform (Homo sapiens) (UniProt P48736); assay: Inhibition of human PI3Kgamma at <5 uM by TR-FRET assay
[29] = biological target: Tyrosine-protein kinase Lck (Homo sapiens) (UniProt P06239); assay: Inhibition of human LCK at <5 uM by IMAP assay
[30] = biological target: T1, Bromodomain-containing protein 9 (Homo sapiens) (UniProt Q9H8M2); conditions: Kasumi 1, 10 uM
T1 sequence (whole entry): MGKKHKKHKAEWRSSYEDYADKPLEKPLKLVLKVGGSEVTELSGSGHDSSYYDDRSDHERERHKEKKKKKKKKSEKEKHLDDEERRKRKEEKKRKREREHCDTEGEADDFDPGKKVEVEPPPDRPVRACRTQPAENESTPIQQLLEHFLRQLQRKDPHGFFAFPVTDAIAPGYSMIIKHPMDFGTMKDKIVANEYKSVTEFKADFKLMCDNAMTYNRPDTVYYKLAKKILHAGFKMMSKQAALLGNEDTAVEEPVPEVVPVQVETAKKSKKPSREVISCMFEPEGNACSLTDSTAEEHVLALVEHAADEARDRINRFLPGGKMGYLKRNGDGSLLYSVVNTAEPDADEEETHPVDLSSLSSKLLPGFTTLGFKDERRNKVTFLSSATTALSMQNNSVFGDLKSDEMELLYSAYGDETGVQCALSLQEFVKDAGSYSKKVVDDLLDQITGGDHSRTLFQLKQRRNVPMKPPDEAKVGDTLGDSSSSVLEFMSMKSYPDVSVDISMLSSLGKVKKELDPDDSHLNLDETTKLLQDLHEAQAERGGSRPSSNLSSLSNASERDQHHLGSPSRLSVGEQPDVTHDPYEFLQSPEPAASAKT

Chain of 5-hydroxytryptamine receptor 1B (Homo sapiens) (P28222 whole entry): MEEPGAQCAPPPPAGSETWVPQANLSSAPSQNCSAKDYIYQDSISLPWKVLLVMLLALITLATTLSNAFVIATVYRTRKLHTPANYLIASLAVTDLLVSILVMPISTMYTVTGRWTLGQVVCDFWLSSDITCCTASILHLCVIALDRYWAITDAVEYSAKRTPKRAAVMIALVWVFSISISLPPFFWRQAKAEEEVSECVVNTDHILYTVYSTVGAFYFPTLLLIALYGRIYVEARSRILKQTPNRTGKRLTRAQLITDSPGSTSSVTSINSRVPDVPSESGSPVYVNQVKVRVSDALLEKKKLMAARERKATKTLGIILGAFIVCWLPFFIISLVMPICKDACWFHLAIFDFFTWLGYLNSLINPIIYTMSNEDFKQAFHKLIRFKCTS
Chain of 5-hydroxytryptamine receptor 2C (Homo sapiens) (P28335 whole entry): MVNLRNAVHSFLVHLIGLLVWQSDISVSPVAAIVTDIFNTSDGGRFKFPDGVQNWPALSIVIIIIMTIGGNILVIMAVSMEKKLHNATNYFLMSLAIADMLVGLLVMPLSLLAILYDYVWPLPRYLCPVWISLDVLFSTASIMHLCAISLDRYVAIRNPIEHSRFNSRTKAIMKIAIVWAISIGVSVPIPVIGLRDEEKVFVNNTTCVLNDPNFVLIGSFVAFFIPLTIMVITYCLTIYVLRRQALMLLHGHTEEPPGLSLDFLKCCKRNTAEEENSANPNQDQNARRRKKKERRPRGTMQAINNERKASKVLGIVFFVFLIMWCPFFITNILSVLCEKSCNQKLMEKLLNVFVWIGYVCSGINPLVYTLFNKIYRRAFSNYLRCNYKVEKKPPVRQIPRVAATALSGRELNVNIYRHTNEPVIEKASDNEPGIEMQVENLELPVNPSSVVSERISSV
Chain of Beta-2 adrenergic receptor (Homo sapiens) (P07550 whole entry, looked up): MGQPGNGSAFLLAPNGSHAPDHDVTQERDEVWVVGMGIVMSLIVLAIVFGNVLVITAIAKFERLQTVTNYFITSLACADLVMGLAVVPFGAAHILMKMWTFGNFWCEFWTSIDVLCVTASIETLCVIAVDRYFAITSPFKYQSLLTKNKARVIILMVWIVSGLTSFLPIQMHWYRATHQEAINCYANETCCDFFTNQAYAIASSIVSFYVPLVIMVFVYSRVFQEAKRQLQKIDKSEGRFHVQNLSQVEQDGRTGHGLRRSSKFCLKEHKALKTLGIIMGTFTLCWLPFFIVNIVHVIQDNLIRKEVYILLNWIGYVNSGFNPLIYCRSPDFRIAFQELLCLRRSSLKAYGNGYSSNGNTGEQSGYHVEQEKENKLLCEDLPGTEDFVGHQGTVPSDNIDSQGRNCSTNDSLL
Chain of Phosphatidylinositol 4,5-bisphosphate 3-kinase catalytic subunit gamma isoform (Homo sapiens) (P48736 whole entry, looked up, canonical isoform): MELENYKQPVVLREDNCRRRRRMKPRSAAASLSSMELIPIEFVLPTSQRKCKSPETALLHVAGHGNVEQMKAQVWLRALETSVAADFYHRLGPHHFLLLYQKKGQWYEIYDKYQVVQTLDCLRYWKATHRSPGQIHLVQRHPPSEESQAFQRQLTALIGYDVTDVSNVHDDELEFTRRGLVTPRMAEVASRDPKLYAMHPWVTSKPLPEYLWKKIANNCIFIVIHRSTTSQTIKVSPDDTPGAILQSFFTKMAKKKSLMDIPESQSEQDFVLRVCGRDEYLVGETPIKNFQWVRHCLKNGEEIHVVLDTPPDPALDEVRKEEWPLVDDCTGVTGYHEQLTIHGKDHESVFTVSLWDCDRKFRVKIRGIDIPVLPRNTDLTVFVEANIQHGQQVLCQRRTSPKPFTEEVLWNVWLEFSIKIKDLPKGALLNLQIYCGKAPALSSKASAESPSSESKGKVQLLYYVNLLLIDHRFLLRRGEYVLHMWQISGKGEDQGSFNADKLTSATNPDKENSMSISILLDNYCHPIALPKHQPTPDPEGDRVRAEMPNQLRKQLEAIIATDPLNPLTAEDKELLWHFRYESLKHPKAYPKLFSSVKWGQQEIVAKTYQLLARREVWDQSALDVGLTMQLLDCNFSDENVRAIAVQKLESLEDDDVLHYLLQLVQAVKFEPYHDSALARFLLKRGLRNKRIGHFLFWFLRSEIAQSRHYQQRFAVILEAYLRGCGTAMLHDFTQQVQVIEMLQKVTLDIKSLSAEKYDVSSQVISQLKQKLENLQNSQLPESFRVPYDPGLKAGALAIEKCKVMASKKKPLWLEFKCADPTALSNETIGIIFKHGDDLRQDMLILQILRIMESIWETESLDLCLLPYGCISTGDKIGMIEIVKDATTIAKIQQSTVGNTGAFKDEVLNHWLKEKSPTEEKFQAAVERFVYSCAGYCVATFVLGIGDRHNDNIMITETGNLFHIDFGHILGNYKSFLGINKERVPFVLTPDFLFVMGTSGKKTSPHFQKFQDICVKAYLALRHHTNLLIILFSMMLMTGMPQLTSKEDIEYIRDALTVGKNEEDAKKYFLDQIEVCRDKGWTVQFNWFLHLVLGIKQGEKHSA
Chain of Amine oxidase [flavin-containing] A (P21397 whole entry): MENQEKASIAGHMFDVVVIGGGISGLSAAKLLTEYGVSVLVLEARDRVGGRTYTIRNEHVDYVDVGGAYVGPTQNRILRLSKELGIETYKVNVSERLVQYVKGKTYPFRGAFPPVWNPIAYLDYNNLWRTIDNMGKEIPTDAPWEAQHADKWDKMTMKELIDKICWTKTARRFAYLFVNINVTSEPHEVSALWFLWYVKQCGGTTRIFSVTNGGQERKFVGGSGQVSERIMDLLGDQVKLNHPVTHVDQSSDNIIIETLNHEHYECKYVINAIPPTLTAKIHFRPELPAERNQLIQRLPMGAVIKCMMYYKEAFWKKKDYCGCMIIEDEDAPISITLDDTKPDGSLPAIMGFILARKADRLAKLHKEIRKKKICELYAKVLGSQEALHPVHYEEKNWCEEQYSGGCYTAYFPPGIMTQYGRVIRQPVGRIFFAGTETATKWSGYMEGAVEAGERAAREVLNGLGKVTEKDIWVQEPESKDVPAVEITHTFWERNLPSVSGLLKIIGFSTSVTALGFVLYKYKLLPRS
Chain of D(2) dopamine receptor (Homo sapiens) (P14416 whole entry): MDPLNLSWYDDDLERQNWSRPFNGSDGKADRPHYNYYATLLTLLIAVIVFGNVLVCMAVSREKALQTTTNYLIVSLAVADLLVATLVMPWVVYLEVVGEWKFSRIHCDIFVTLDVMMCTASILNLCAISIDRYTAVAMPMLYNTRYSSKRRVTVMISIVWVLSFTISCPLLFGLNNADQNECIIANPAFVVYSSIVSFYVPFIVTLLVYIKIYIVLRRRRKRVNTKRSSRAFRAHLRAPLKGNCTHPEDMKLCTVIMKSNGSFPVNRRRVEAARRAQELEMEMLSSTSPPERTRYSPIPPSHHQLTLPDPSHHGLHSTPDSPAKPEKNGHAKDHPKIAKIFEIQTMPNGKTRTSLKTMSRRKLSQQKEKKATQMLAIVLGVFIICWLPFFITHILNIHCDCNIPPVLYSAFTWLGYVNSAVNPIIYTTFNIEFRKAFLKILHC
Chain of Alpha-1B adrenergic receptor (Homo sapiens) (P35368 whole entry): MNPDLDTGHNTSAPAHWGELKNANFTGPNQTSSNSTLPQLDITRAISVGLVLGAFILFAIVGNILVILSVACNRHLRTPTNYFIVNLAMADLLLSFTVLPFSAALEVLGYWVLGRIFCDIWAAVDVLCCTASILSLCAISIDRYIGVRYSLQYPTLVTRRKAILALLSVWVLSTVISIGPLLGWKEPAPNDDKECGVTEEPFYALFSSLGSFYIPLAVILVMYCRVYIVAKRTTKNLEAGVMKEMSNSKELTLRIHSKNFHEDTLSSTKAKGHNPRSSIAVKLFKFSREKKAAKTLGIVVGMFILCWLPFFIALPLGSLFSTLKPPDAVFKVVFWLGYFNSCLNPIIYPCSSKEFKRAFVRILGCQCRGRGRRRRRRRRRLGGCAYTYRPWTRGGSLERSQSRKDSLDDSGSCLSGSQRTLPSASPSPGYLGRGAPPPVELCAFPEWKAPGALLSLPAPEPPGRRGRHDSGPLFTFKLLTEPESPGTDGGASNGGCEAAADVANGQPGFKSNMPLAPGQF
Chain of Muscarinic acetylcholine receptor M2 (Homo sapiens) (P08172 whole entry): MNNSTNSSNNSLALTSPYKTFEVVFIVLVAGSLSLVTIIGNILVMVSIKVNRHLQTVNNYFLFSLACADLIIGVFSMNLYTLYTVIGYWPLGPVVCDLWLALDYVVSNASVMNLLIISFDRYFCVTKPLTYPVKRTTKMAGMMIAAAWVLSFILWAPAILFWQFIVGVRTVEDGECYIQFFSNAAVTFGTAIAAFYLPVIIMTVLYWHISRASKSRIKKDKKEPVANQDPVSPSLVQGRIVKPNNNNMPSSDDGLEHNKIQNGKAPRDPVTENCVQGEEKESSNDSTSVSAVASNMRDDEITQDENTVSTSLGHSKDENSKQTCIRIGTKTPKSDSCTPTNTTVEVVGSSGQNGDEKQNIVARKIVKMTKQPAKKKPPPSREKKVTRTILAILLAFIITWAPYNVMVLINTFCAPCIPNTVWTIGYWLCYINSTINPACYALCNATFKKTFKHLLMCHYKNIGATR
Chain of Sodium-dependent serotonin transporter (Homo sapiens) (P31645 whole entry, looked up): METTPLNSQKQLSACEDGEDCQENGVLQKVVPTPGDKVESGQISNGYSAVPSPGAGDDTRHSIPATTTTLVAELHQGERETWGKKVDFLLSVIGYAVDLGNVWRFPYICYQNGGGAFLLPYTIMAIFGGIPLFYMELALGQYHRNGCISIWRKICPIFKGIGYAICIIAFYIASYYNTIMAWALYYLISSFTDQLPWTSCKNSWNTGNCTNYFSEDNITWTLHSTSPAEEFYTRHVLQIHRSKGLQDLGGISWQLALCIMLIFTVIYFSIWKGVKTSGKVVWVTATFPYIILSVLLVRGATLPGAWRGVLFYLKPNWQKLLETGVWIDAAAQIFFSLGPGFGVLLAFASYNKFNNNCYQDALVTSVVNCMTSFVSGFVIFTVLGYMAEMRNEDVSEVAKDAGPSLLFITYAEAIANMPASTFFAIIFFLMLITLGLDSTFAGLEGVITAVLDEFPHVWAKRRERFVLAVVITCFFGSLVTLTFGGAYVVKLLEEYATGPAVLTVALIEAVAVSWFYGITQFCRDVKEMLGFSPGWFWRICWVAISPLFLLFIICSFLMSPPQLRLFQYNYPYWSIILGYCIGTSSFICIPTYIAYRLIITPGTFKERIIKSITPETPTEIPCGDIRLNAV

Question: Which inhibition [1] does the source give for `CCn1cc(-c2cccc(C(F)(F)F)c2)c2sc(C(=N)NC3CCS(=O)(=O)CC3)cc2c1=O` here?
Answer: Its inhibition is “inactive”.

Question: What about the “inhibition (INH)” value [2] of the same compound?
Answer: Its value is “Not Active”.

Question: And the logD [3]?
Answer: Its logD is 3.7.

Question: What about the solubility [4] of the same compound?
Answer: Its solubility is 359 µM (≈ 179 µg/mL).

Question: What about the Activity (Homo sapiens) of the same compound?
Answer: The Activity was “inactive”.

Question: And the inhibition [5]?
Answer: Its inhibition is “inactive”.

Question: What about the inhibition [6] of the same compound?
Answer: Its inhibition is “inactive”.

Question: And the Activity [7]?
Answer: The Activity was “inactive”.

Question: And the inhibition [8]?
Answer: The inhibition was “inactive”.

Question: What about the inhibition [9] of the same compound?
Answer: The inhibition was “inactive”.

Question: And the inhibition [10]?
Answer: Its inhibition is “inactive”.

Question: And the inhibition [11]?
Answer: Its inhibition is “inactive”.

Question: What about the Activity [12] of the same compound?
Answer: The Activity was “inactive”.

Question: What about the inhibition [13] of the same compound?
Answer: Its inhibition is “inactive”.

Question: What about the Activity [14] of the same compound?
Answer: Its Activity is “inactive”.

Question: And the inhibition [15]?
Answer: Its inhibition is “inactive”.

Question: What about the inhibition [16] of the same compound?
Answer: The inhibition was “inactive”.

Question: What about the Activity [17] of the same compound?
Answer: Its Activity is “inactive”.

Question: What about the inhibition [18] of the same compound?
Answer: The inhibition was “inactive”.

Question: And the Activity [19]?
Answer: The Activity was “inactive”.

Question: And the inhibition [20]?
Answer: The inhibition was “inactive”.

Question: What about the inhibition [21] of the same compound?
Answer: Its inhibition is “inactive”.

Question: And the “inhibition (INH)” value [22]?
Answer: The value was “Not Active”.

Question: What about the “inhibition (INH)” value [23] of the same compound?
Answer: The value was “Not Active”.

Question: And the inhibition [24]?
Answer: The inhibition was “inactive”.

Question: What about the inhibition [25] of the same compound?
Answer: Its inhibition is “inactive”.

Question: And the inhibition [26]?
Answer: Its inhibition is “inactive”.

Question: And the inhibition [27]?
Answer: Its inhibition is “inactive”.

Question: What about the “inhibition (INH)” value (Cytochrome P450 3A4) of the same compound?
Answer: The value was “Not Active”.

Question: What about the inhibition [28] of the same compound?
Answer: The inhibition was “inactive”.

Question: And the inhibition [29]?
Answer: The inhibition was “inactive”.

Question: And the inhibition [30]?
Answer: Its inhibition is “Active”.
